Assay results: PMC7381488 (EBioMedicine, 2020)
“Also recorded” adds a separate entry of the source. Where two headings read alike, the source gives them in different places. Each block holds one compound with its values, some of them ahead of it.

Experiments:
[1] = format: in vivo, rhesus macaques; settings: 30 mg/kg EVG + 30 mg/kg COBI vs 50 mg/kg EVG alone, macaques
[2] = macaques, cited from earlier work
[3] = Drug concentrations in rectal tissues of macaques 24h after oral dosing; format: in vivo; settings: for rectal tissue concentration, macaques compared with humans: p=0•43 (EVG), p=0•073 (FTC), p=1 (TFV)
Method in brief: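 Macaques received one oral gavage solution (20 mg/kg FTC, 1•5 mg/kg TAF, 30 mg/kg EVG, 30 mg/kg COBI) in 65% PEG 400/20% TPGS/15% phosphate buffer pH 8. Mucosal biopsies were taken about 5-6 cm above the anal aperture 24 h post-dose: FTC/EVG in 12 animals, TFV-DP/FTC-TP in 4. Analysis was by HPLC-MS/MS or LC-MS-MS. Median biopsy weight was 0•037 g. Comparison with humans used the Wilcoxon rank sum test.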

[4] = format: in vivo, humans; settings: for peak intracellular concentration in PBMCs: humans n=7, single Genvoya tablet (200 mg FTC/10 mg TAF/150 mg EVG/150 mg COBI), at 4h, median [range]; for time of peak in PBMCs: humans, single Genvoya tablet
Method in brief: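 Seven HIV-negative men took a single oral tablet (200 mg FTC/10 mg TAF/150 mg EVG/150 mg COBI), with PBMCs collected at each time point. Cells were lysed in cold 80% methanol and stored at -80C. TFV-DP and FTC-TP were quantified by LC-MS-MS, with LLOQ 100 fmol/sample for TFV-DP and 500 fmol/sample for FTC-TP.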

[5] = Intracellular TFV-DP and FTC-TP in PBMCs of macaques after a single oral dose; format: in vivo; settings: for peak intracellular concentration in PBMCs: macaques n=4, 20 mg/kg FTC, 1•5 mg/kg TAF, 30 mg/kg EVG/COBI oral, at 24h, median [range]; for time of peak in PBMCs: macaques, single oral dose
Method in brief: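 Four macaques were gavaged once with FTC 20 mg/kg, TAF 1•5 mg/kg, EVG 30 mg/kg and COBI 30 mg/kg in PEG 400/TPGS/phosphate buffer vehicle. PBMCs were sampled over time and lysed in cold 80% methanol, then stored at -80C. TFV-DP and FTC-TP were measured by LC-MS-MS, with LLOQs of 100 and 500 fmol/sample respectively.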

[6] = format: in vivo, macaques
Method in brief: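 PEP arms were dosed by oral gavage at +2h (n=5), +6h (n=6), +24h (n=6) or +24h/+48h (n=6) after rectal SHIV162P3 exposure. Dosing and challenge recurred every two weeks for up to 8 exposures. PBMC TFV-DP and FTC-TP were measured at each subsequent challenge, 2 weeks after dosing, and reported as medians. Values below LLOQ were set to 10 fmol/10^6 cells.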

[7] = Drug concentrations in rectal tissues of humans 24h after a single tablet; format: in vivo
Method in brief: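 Seven HIV-negative men aged 18-49 each took one observed oral tablet (200 mg FTC/10 mg TAF/150 mg EVG/150 mg COBI). Rectal biopsies were taken 24 h later. TFV, FTC and EVG were measured by HPLC-MS/MS against a 0•5-2000 ng/mL human-plasma standard curve (LLOQ 10 ng/mL). Intracellular TFV-DP and FTC-TP were measured by LC-MS-MS. Median biopsy weight for extracellular drugs was 0•020 g.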

[8] = system: virus; settings: added between 6 and 10 h after virus exposure; cited from earlier work

Compound: Nc1nc(=O)n([C@@H]2CS[C@H](CO)O2)cc1F [FTC, emtricitabine]
rectal tissue concentration, macaques compared with humans ([3]; 24h after dosing): similar

Compound: Nc1nc(=O)n([C@@H]2CS[C@H](COP(=O)(O)OP(=O)(O)OP(=O)(O)O)O2)cc1F [FTC-TP]
peak intracellular concentration in PBMCs [4]: 4215 [3630–7,150] fmols/10^6 cells
time of peak in PBMCs [4]: 4 h
detection in rectal tissue ([3]; macaques, 24h after dosing): mostly undetectable
peak intracellular concentration in PBMCs [5]: 1737 [1153–3523] fmols/10^6 cells
time of peak in PBMCs [5]: 24 h
residual level in PBMCs at the time of virus challenges ([6]; PEP arms): did not detect any residual FTC-TP
detection in rectal tissue ([7]; 24h after dosing): mostly undetectable

Compound: Cc1nnc(C(=O)NC(C)(C)c2nc(C(=O)NCc3ccc(F)cc3)c(O)c(=O)n2C)o1 [RAL, raltegravir]
post-infection inhibition in culture [8]: high post-infection inhibition

The next lines start with results.

increase of plasma Cmax and AUC0-24h by co-administration of COBI [1]: about 4 fold
rectal tissue concentration, macaques compared with humans ([3]; 24h after dosing): similar
Compound: COc1cc2c(cc1Cc1cccc(Cl)c1F)c(=O)c(C(=O)O)cn2[C@H](CO)C(C)C [EVG, elvitegravir]
plasma AUC0-24h of EVG without a booster ([2]; 50 mg/kg EVG oral, no COBI): 4000 ngxh/ml
plasma Cmax of EVG without a booster ([2]; 50 mg/kg EVG oral, no COBI): 280 ng/mL
time in secretions above the protein-adjusted 95% inhibition concentration ([2]; single oral dose, rectal and vaginal secretions): > 48 h
EVG concentration in rectal secretions relative to plasma ([2]; single oral dose): 694 fold
EVG concentration in vaginal secretions relative to plasma ([2]; single oral dose): 114 fold

rectal tissue concentration, macaques compared with humans ([3]; 24h after dosing): similar
Compound: C[C@H](Cn1cnc2c(N)ncnc21)OCP(=O)(O)O [TFV, tenofovir]

peak intracellular concentration in PBMCs [4]: 299 [121–523] fmols/10^6 cells
time of peak in PBMCs [4]: 4 h
median intracellular level in rectal tissue ([3]; macaques, 24h after single oral dose): 10,600 fmols/mg
peak intracellular concentration in PBMCs [5]: 746 [509–1828] fmols/10^6 cells
time of peak in PBMCs [5]: 24 h
median intracellular level in rectal tissue ([7]; 24h after single Genvoya tablet): 17,100 fmols/mg of tissue
Compound: C[C@@H](Cn1cnc2c(N)ncnc21)OCP(=O)(O)OP(=O)(O)OP(=O)(O)O [TFV-DP]
median residual level in PBMCs at time of SHIV challenge ([6]; +2h arm): < LLOQ; also recorded: below the limit of detection
median residual level in PBMCs at time of SHIV challenge ([6]; +6h arm): < LLOQ; also recorded: below the limit of detection
